Results as given in paper PMC7501995 (Cell metabolism, 2020).
Entries after “also recorded” stand apart in the source; their conditions may differ.

Legend:
[1] = test system: C57BL/6J mice rendered diabetic by multiple low-dose STZ; assay: Multiple low-dose STZ-induced diabetes in C57BL/6J mice; assay type: in vivo, mouse
C57BL/6J mice = assay: Oral administration in drinking water to wild-type C57BL/6J mice; assay type: in vivo, mouse
[2] = test system: primary mouse hepatocytes; assay: Gene expression by qRT-PCR in primary hepatocytes; assay type: cell-based
Outline: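 Primary hepatocytes from male C57BL/6J, liver-specific glucagon receptor knockout or Txnip-deficient mice, seeded on collagen at 3×10^5 cells/well in serum-free DMEM. After 4 h attachment, medium changed and cells given varying test compound concentrations for 24 h. Pck1/G6pc read in the presence of glucagon. mRNA quantified by qRT-PCR; n = 3 for knockout hepatocytes.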

L-type calcium channels = assay: Calcium channel blockade; settings: in contrast to verapamil
[3] = test system: TXNIP mRNA expression in INS-1 cells; assay: TXNIP mRNA expression by qRT-PCR in INS-1 cells; assay type: cell-based; settings: rat INS-1 cells, 25 mM glucose, 1 μM, 24 h, qPCR
Outline: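 INS-1 cells, C57BL/6J mouse islets (collagenase XI-isolated) or human islets (at least three donors, same-donor controls) kept overnight in 5 mM glucose RPMI 1640. Then incubated 24 h in 25 mM glucose RPMI 1640 with or without 1 µM test compound. TXNIP and related mRNAs measured by qRT-PCR; n = 6 (INS-1) or 3 (mouse islets) independent experiments.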

[4] = C57BL/6J mice, oral 100 mg/kg/day
[5] = livers of treated C57BL/6J mice
[6] = male C57BL/6J mice, oral 100 mg/kg/day, 3 weeks

CS(=O)(=O)NCC1CCCN(c2ncnc3ccc(C(F)(F)F)cc23)C1 (stereo not drawn) [SRI-37330, N-((1-(6-(trifluoromethyl)quinazolin-4-yl)piperidin-3-yl)methyl)methanesulfonamide]
urine glucose, fold lower than in untreated or empagliflozin-treated animals ([1]; STZ mice): more than 10 fold | blood glucose control compared to metformin or empagliflozin ([1]; STZ mice, drinking water): slightly better blood glucose control than metformin or empagliflozin | body weight at the end of the experiment ([1]; STZ mice, vs untreated): higher body weight | fasting blood glucose ([1]; STZ mice, vs untreated): lower fasting blood glucose | fasting serum insulin ([1]; STZ mice, vs untreated): higher; also recorded: almost two-fold elevation | serum triglycerides ([1]; STZ mice, only treatment with this effect): significantly lower serum triglycerides | fasting serum glucagon, fold lower than untreated ([1]; STZ-diabetic mice): 3.6 fold | effectiveness by oral gavage twice a day ([1]; STZ-induced diabetes, gavage 12 h apart): confirmed its effectiveness in obesity- as well as STZ-induced diabetes | dose-dependence of glucose lowering ([1]; oral gavage twice a day): dose-dependence of the glucose-lowering effects | fasting blood glucose (C57BL/6J mice; [4]): slightly, but significantly lower | fasting serum glucagon (C57BL/6J mice; [4]): lower | fasting serum insulin (C57BL/6J mice; [4]): unchanged | non-fasting blood glucose (C57BL/6J mice; C57BL/6J mice, oral 100 mg/kg/day, within 3 days, persisted 3 weeks): small but significant decrease in blood glucose levels | insulin tolerance test (ITT) (C57BL/6J mice; C57BL/6J mice, oral 100 mg/kg/day, 1 U/kg insulin i.p.): remained unaltered | intraperitoneal glucose tolerance test (GTT) (C57BL/6J mice; C57BL/6J mice, oral 100 mg/kg/day, 3 g/kg glucose i.p. after 4 h fast): consistently and significantly improved glucose tolerance | blood glucose during insulin-induced hypoglycemia (C57BL/6J mice; fasting mice, 15 min after insulin bolus 1 U/kg): able to maintain their blood glucose levels equally well to untreated controls | fatty liver (liver histology) (C57BL/6J mice; lean mice): did not lead to any fatty liver | liver expression of Pck1 and G6pc (C57BL/6J mice; [5]): lower expression | liver glycogen content (C57BL/6J mice; [5]): higher glycogen content | tolerability (C57BL/6J mice; male C57BL/6J mice, oral 100 mg/kg/day in drinking water, 3 weeks): well tolerated | body weight (C57BL/6J mice; [6]): no change in body weight | gross abnormalities in organs at sacrifice (C57BL/6J mice; [6]): no gross abnormalities in any organs | safety profile in vivo (C57BL/6J mice; mouse, in vivo): excellent safety profile in vivo | liver and serum triglyceride levels (C57BL/6J mice; treated C57BL/6J mice): lower liver and serum triglyceride levels | liver transaminase levels (C57BL/6J mice; treated C57BL/6J mice): did not cause any elevation in liver transaminase levels | effect on glucagon-induced expression of Pck1 and G6pc ([2]; primary hepatocytes of liver-specific glucagon receptor knockout mice (GcgR−/−L)): completely blunted | glucagon-induced expression of Pck1 and G6pc ([2]; primary hepatocytes of wild-type C57BL/6J mice, 5 μM, 24h): inhibited | TXNIP signaling genes in primary hepatocytes or livers ([2]; primary hepatocytes or livers of treated mice): not affected | calcium channel blocker activity (L-type calcium channels): not a calcium channel blocker | TXNIP expression in the context of high glucose [3]: significantly inhibit TXNIP expression
